Measurements taken from ChEMBL document CHEMBL5576156, “New pyrazole-pyridazine hybrids as selective COX-2 inhibitors: design, synthesis, molecular docking, in silico studies and investigation of their anti-inflammatory potential by evaluation of TNF-α, IL-6, PGE-2 and NO in LPS-induced RAW264.7 macrophages” (RSC Med Chem, 2024).

Columns and labels:
RAW264.7 [1] = assay: Antiinflammatory activity against LPS induced mouse RAW264.7 cells assessed as decrease in TNFalpha production at 50 uM after 24 hrs by ELISA; type: functional; set-up: scale not given: the % may be the effect or the level left
Procedure, shortened: (§1)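 RAW264.7 cells seeded at 5 × 10^3 per well and held 24 h at 37 °C, 5% CO2. Test compound given at 50 μM together with LPS 1 μg mL−1. Untreated cells were the blank, and LPS + DMSO (0.1% v/v final) was the negative control. IL-6, PGE-2 and TNF-α in the medium were measured by ELISA kits 24 h after treatment.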

RAW264.7 [2] = assay: Antiinflammatory activity against LPS induced mouse RAW264.7 cells assessed as decrease in IL6 production at 50 uM after 24 hrs by ELISA; type: functional; set-up: scale not given: the % may be the effect or the level left; procedure, shortened: as §1
RAW264.7 [3] = assay: Antiinflammatory activity against LPS induced mouse RAW264.7 cells assessed as decrease in PGE2 production at 50 uM after 24 hrs by ELISA; type: functional; set-up: scale not given: the % may be the effect or the level left; procedure, shortened: as §1
RAW264.7 [4] = assay: Antiinflammatory activity in LPS-induced mouse RAW264.7 cells assessed as inhibition of NO production at 20 uM pretreated for 2 hrs followed by LPS stimulation and measured after 24 hrs by Griess reagent based assay; type: functional; set-up: scale not given: the % may be the effect or the level left; conditions: time 26 hrs
Procedure, shortened: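 RAW264.7 cells pretreated with compound for 2 h, then stimulated with LPS 1 μg mL−1 for 24 h. Culture medium was mixed 1:1 with Griess reagent and held 10 min at room temperature. Absorbance at 540 nm was read as the NO indicator.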

Rattus norvegicus = assay: Antiinflammatory activity against carrageenin-induced rat paw edema at 10 mg/kg, po pretreated with carrageenin for 1 hr followed by compound addition and measured after 3 hrs; type: functional
[5] = target: T1, Prostaglandin G/H synthase 2 (Homo sapiens) (UniProt P35354); assay: Inhibition of COX-2 in human whole blood at 8 uM incubated for 24 hrs by immunoassay relative to control; type: tissue-based
T1 sequence (whole entry): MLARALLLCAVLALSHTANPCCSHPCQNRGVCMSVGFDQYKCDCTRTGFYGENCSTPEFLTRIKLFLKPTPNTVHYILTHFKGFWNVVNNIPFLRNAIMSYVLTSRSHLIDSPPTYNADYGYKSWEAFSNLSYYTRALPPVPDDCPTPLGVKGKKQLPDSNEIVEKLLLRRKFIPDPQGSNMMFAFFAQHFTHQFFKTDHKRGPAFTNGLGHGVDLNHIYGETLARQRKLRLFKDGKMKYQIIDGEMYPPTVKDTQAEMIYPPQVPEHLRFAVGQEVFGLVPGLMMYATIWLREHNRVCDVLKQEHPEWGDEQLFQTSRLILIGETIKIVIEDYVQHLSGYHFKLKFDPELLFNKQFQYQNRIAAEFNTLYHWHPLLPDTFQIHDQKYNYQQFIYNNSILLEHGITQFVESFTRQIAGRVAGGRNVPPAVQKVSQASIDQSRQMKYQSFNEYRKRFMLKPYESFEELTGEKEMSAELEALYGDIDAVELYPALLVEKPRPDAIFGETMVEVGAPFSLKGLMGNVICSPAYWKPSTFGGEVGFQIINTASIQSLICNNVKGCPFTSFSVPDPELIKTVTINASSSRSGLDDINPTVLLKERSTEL

Compound	Activity (RAW264.7 [1]) [%]	Activity (RAW264.7 [2]) [%]	Activity (RAW264.7 [3]) [%]	Activity (RAW264.7 [4]) [%]	Activity (Rattus norvegicus) [%]	inhibition [5] [%]
Cc1ccc(-c2cc(C(F)(F)F)nn2-c2ccc(S(N)(=O)=O)cc2)cc1 [CELECOXIB]	75	83	69			
COc1cc(/C=N/C2=NN=C(N)C2c2ccc(Cl)nn2)cc(OC)c1OC (stereo unspecified)	70	78	64	70		
Cc1cc(C)n(-c2ccc(=O)n(CC(=O)NCc3ccccc3)n2)n1					84	
NC1=NN=C(/N=C/c2ccc(Br)cc2)C1c1ccc(Cl)nn1 (stereo unspecified)	65	65	60	53		
COc1cc(/C=N/C2=NNC(=O)C2c2ccc(Cl)nn2)cc(OC)c1OC (stereo unspecified)	48	62	44			
Cc1ccc(-c2cc(C(F)(F)F)nn2C2=NNC(Cl)C=C2)cc1 (stereo unspecified)						78
